The values that follow come from ChEMBL document CHEMBL4680121, “Development of (4-methoxyphenyl)-1H-tetrazol-5-amine regioisomers as a new class of selective antitubercular agents” (Eur J Med Chem, 2020).

In general, MIC refers to the lowest concentration found to suppress growth.

Data set [1] deals with Mycobacterium tuberculosis. As to the kind of experiment: Antitubercular activity against Mycobacterium tuberculosis H37Rv ATCC 25618 assessed as fractional inhibitory concentration index incubated for 14 days in presence of 1/2 x MIC ethambutol by MABA method. As to conditions: time 14 day. The class given is functional. In short, it runs like this:
(§1)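 Interaction analysis in Middlebrook 7H9 with 10% OADC. Combination MICs came from mixing the derivative (1 to 1/32 MIC) with the reference drug at 1/2 MIC, and the reverse, after 14 days at 37 °C with McFarland 1 inoculum. FICI was calculated from the combination MIC values and the MICs alone.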
On the technique in general: Resazurin is reduced to fluorescent resorufin, in cell work by metabolically active cells.

In data set [2] the test system is Mycobacterium tuberculosis. Put plainly: Antitubercular activity against Mycobacterium tuberculosis H37Rv ATCC 25618 assessed as fractional inhibitory concentration index incubated for 14 days in presence of 1/2 x MIC streptomycin by MABA method. The data set is classed as functional. The conditions noted are these: time 14 day. In outline: as §1
Data set [3] has as its system Mycobacterium tuberculosis. As to the kind of experiment: Potentiation of rifampicin-induced antimycobacterial activity against Mycobacterium tuberculosis H37Rv ATCC 25618 assessed as fold decrease in rifampicin MIC at 1/2X MIC incubated for 14 days in presence of rifampicin by MABA method. The class given is functional. The conditions noted are these: time 14 day. In outline:
(§2)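 Combination assay in Middlebrook 7H9 broth with 10% OADC. The reference drug (INH, RMP, SM or EMB) was varied from 1 to 1/32 of its MIC, and the test derivative was fixed at 1/2 its own MIC. Single-agent MICs were determined first by MABA. Inoculum was 1 McFarland, with 14 days of incubation at 37 °C. The endpoint was the lowest reference-drug concentration that inhibited growth.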

The test system of data set [4] is Mycobacterium tuberculosis. Put plainly: Antitubercular activity against Mycobacterium tuberculosis Spec.192 assessed as ethambutol MIC incubated for 14 days in presence of ethambutol by MABA method. The class given is functional. The conditions noted are these: Mycobacterium tuberculosis, 192, 336 h; time 14 day. In outline: (§3)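 In Middlebrook 7H9 with 10% OADC, the reference drug (INH, RMP, SM or EMB) at 1 to 1/32 of its MIC alone was mixed with the test derivative fixed at 1/2 its MIC. 4 ml samples were inoculated with McFarland 1 suspension and incubated 14 days at 37 °C. MIC is the lowest drug concentration in combination that inhibited growth.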

The subject of data set [5] is Caco-2. Put plainly: Cytotoxicity against human Caco-2 cells assessed as LDH release at 100 uM incubated for 72 hrs by LDH assay. The class given is cell-based. As to conditions: caco-2, 72 h. In outline:
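LDH release measured with a kit after 72 h exposure to 100 μM compound. Cells were seeded at 1×10^4 per well in DMEM or EMEM with 2% FBS. Absorbance was read at 490 nm. Release (%) = (A sample − A low control)/(A high control − A low control) × 100, with the Triton X-100 (1%) control taken as 100% release. Values are mean ± SD of three independent experiments run in triplicate.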
(Release of lactate dehydrogenase indicates damage to the cell membrane.)

In data set [6] the test system is Mycobacterium tuberculosis. Put plainly: Antitubercular activity against Mycobacterium tuberculosis H37Rv ATCC 25618 assessed as isoniazid MIC incubated for 14 days in presence of isoniazid by MABA method. The data set is classed as functional. The conditions noted are these: H37Rv ATCC 25618, 336 h, time 14 day. In short, it runs like this: as §3
The subject of data set [7] is Mycobacterium tuberculosis. Put plainly: Potentiation of ethambutol-induced antimycobacterial activity against Mycobacterium tuberculosis Spec.192 assessed as fold decrease in ethambutol MIC at 1/2X MIC incubated for 14 days in presence of ethambutol by MABA method. The class given is functional. As to conditions: time 14 day. In short, it runs like this:
as §2

For data set [8], the system named is Mycobacterium tuberculosis. Put plainly: Antitubercular activity against Mycobacterium tuberculosis H37Rv ATCC 25618 assessed as inhibition of microbial growth incubated for 1 week by MABA method. The data set is classed as functional. As to conditions: H37Rv ATCC 25618, 168 h, time 1 weeks. In outline:
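Microplate Alamar Blue assay in Middlebrook 7H9 broth with 10% OADC. Inoculum from fresh LJ culture was adjusted to McFarland 1 and diluted 1:20. DMSO stocks were two-fold serially diluted to final 0.125–512 µg/ml, with growth and sterile controls. Plates ran 1 week at 37 °C, then Alamar blue was added for 24 h. MIC is the lowest concentration preventing the blue-to-pink change.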

Data set [9] concerns Mycobacterium tuberculosis. Put plainly: Potentiation of rifampicin-induced antimycobacterial activity against Mycobacterium tuberculosis Spec.192 assessed as fold decrease in rifampicin MIC at 1/2X MIC incubated for 14 days in presence of rifampicin by MABA method. The class given is functional. The conditions noted are these: time 14 day. In short, it runs like this: as §2

Data set [10] relates to HaCaT. As to the kind of experiment: Cytotoxicity against human HaCaT cells assessed as reduction in cell viability at 100 uM measured after 72 hrs by MTT assay. The data set is classed as cell-based. In short, it runs like this: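 MTT viability assay on cells grown in DMEM with 10% heat-inactivated FBS, penicillin/streptomycin and 20 mM HEPES at 37 °C/5% CO2. Cells were seeded at 1×10^4 per well and allowed to adhere for 24 h, then the medium was refreshed. Compounds were added at 20–140 μM for 72 h at 37 °C, followed by MTT (0.5 mg/mL in serum-free medium) for 4 h. Untreated cells served as control. IC50 is the concentration giving 50% growth inhibition versus control.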

Data set [11] relates to Mycobacterium tuberculosis. As to the kind of experiment: Potentiation of ethambutol-induced antimycobacterial activity against Mycobacterium tuberculosis H37Rv ATCC 25618 assessed as fold decrease in ethambutol MIC at 1/2X MIC incubated for 14 days in presence of ethambutol by MABA method. The class given is functional. The conditions noted are these: time 14 day. In outline:
as §2

Data set [12] has as its system Staphylococcus epidermidis. As to the kind of experiment: Antibacterial activity against Staphylococcus epidermidis ATCC 35984/RP62A assessed as bacterial growth inhibition measured after 18 hrs by two-fold serial microdilution method. The class given is functional. In outline: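 Two-fold serial broth microdilution in MH II medium following modified CLSI procedures. Compounds were dissolved in DMSO and diluted in medium to at most 1% solvent, tested from 0.03125 to 512 μg/ml. Final inoculum 10^6 CFU/ml. MIC was taken as the lowest concentration with no visible growth after 18 h at 35 °C.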

With `COc1ccc(-n2nnnc2Nc2cccc(Br)c2)cc1`, the “fractional inhibitory concentration index (FICI)” value is given as 0.75 in [1] and 0.5 in data set [2]. The “fold change (FC)” value in data set [3], in [7], in data set [9] and in data set [11] was 2 throughout. The MIC in data set [4] was 1 µg/mL; in data set [6], 0.5 µg/mL; in data set [8], 2 µg/mL; in [12], more than 256 µg/mL. Further, the Activity in data set [5] is listed as less than 17%; in data set [10], “Non-Toxic”.
For the molecule `COc1ccc(-n2nnnc2Nc2ccc(Br)cc2)cc1`, the “fractional inhibitory concentration index (FICI)” value in data set [1] came out at 0.625; in data set [2] it was 0.375. For the same molecule, the minimum inhibitory concentration (MIC) in data set [4] was 1 µg/mL; in data set [6], 0.5 µg/mL; in data set [8], 2 µg/mL; in data set [12], more than 256 µg/mL. In addition, the Activity entry in data set [5] and in data set [10] was “Non-Toxic” each time.
